Measured values published in ChEMBL document CHEMBL4689842, “EUbOPEN Chemogenomics Library wave 1” (2021).

Tested on: Fibroblast
Test: Multiplex assay against human fibroblast
Format: toxicity, cell-based
Outline: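 Imaging took place on a CQ1 microscope at 37°C and 5% CO2 once compound had been added to live cells stained at seeding with Hoechst33342, BioTracker Green Microtubule Cytoskeleton Dye, MitoTracker Red and Annexin V Alexa Fluor 680. CellPathfinder machine-learning gating classed cells as Hoechst high-intensity objects or normal cells, classed normal cells as having healthy, pyknosed or fragmented nuclei, and classed pyknosed cells as mitotic or apoptotic. Tubulin, mitochondrial-mass and membrane-permeability phenotypes are per cents of the healthy-nucleus cells.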

[1] = 12 h, 1 µM, compound concentration 1 uM, replicate 1
[2] = 12 h, 1 µM, compound concentration 1 uM, replicate 2
[3] = 12 h, 10 µM, compound concentration 10 uM, replicate 1
[4] = 12 h, 10 µM, compound concentration 10 uM, replicate 2
[5] = 24 h, 1 µM, compound concentration 1 uM, replicate 1
[6] = 24 h, 1 µM, compound concentration 1 uM, replicate 2
[7] = 24 h, 10 µM, compound concentration 10 uM, replicate 1
[8] = 24 h, 10 µM, compound concentration 10 uM, replicate 2
[9] = 48 h, 1 µM, compound concentration 1 uM, replicate 1
[10] = 48 h, 1 µM, compound concentration 1 uM, replicate 2
[11] = 48 h, 10 µM, compound concentration 10 uM, replicate 1
[12] = 48 h, 10 µM, compound concentration 10 uM, replicate 2

CCCS(=O)(=O)c1nc(NC2CC2)cc(-c2ccc3c(ccn3C3CC(C)(C)NC(C)(C)C3)c2)n1
Population Apoptotic (%) [1]: 41%
Population Fragmented Nuclei (%) [1]: 27%
Population Healthy Nuclei (%) [1]: 42%
Population Hoechst High Intensity Objects (%) [1]: 11%
Population Membrane Permeable-Phenotype (%) [1]: 22%
Population Mitochondria Different-Phenotype (%) [1]: 0%
Population Mitotic Cells (%) [1]: 58%
Population Normal (%) [1]: 88%
Population Pyknosed Nuclei (%) [1]: 30%
Population Tubulin-Different-Phenotype (%) [1]: 35%
Total Cell Count [1]: 107
Population Apoptotic (%) [2]: 38%
Population Fragmented Nuclei (%) [2]: 14%
Population Healthy Nuclei (%) [2]: 71%
Population Hoechst High Intensity Objects (%) [2]: 5%
Population Membrane Permeable-Phenotype (%) [2]: 5%
Population Mitochondria Different-Phenotype (%) [2]: 41%
Population Mitotic Cells (%) [2]: 61%
Population Normal (%) [2]: 94%
Population Pyknosed Nuclei (%) [2]: 13%
Population Tubulin-Different-Phenotype (%) [2]: 29%
Total Cell Count [2]: 1044
Population Apoptotic (%) [3]: 71%
Population Fragmented Nuclei (%) [3]: 42%
Population Healthy Nuclei (%) [3]: 4%
Population Hoechst High Intensity Objects (%) [3]: 10%
Population Membrane Permeable-Phenotype (%) [3]: 60%
Population Mitochondria Different-Phenotype (%) [3]: 0%
Population Mitotic Cells (%) [3]: 28%
Population Normal (%) [3]: 89%
Population Pyknosed Nuclei (%) [3]: 53%
Population Tubulin-Different-Phenotype (%) [3]: 40%
Total Cell Count [3]: 124
Population Apoptotic (%) [4]: 92%
Population Fragmented Nuclei (%) [4]: 75%
Population Hoechst High Intensity Objects (%) [4]: 7%
Population Membrane Permeable-Phenotype (%) [4]: 100%
Population Mitochondria Different-Phenotype (%) [4]: 38%
Population Mitotic Cells (%) [4]: 7%
Population Normal (%) [4]: 92%
Population Pyknosed Nuclei (%) [4]: 19%
Population Tubulin-Different-Phenotype (%) [4]: 84%
Total Cell Count [4]: 101
Population Apoptotic (%) [5]: 42%
Population Fragmented Nuclei (%) [5]: 33%
Population Healthy Nuclei (%) [5]: 39%
Population Hoechst High Intensity Objects (%) [5]: 15%
Population Membrane Permeable-Phenotype (%) [5]: 23%
Population Mitochondria Different-Phenotype (%) [5]: 13%
Population Mitotic Cells (%) [5]: 57%
Population Normal (%) [5]: 84%
Population Pyknosed Nuclei (%) [5]: 27%
Population Tubulin-Different-Phenotype (%) [5]: 39%
Total Cell Count [5]: 114
Population Apoptotic (%) [6]: 22%
Population Fragmented Nuclei (%) [6]: 15%
Population Healthy Nuclei (%) [6]: 66%
Population Hoechst High Intensity Objects (%) [6]: 5%
Population Membrane Permeable-Phenotype (%) [6]: 10%
Population Mitochondria Different-Phenotype (%) [6]: 21%
Population Mitotic Cells (%) [6]: 77%
Population Normal (%) [6]: 94%
Population Pyknosed Nuclei (%) [6]: 18%
Population Tubulin-Different-Phenotype (%) [6]: 29%
Total Cell Count [6]: 1113
Population Apoptotic (%) [7]: 76%
Population Fragmented Nuclei (%) [7]: 38%
Population Healthy Nuclei (%) [7]: 11%
Population Hoechst High Intensity Objects (%) [7]: 19%
Population Membrane Permeable-Phenotype (%) [7]: 63%
Population Mitochondria Different-Phenotype (%) [7]: 0%
Population Mitotic Cells (%) [7]: 24%
Population Normal (%) [7]: 80%
Population Pyknosed Nuclei (%) [7]: 50%
Population Tubulin-Different-Phenotype (%) [7]: 54%
Total Cell Count [7]: 123
Population Apoptotic (%) [8]: 90%
Population Fragmented Nuclei (%) [8]: 73%
Population Healthy Nuclei (%) [8]: 10%
Population Hoechst High Intensity Objects (%) [8]: 7%
Population Membrane Permeable-Phenotype (%) [8]: 96%
Population Mitochondria Different-Phenotype (%) [8]: 75%
Population Mitotic Cells (%) [8]: 10%
Population Normal (%) [8]: 92%
Population Pyknosed Nuclei (%) [8]: 15%
Population Tubulin-Different-Phenotype (%) [8]: 96%
Total Cell Count [8]: 104
Population Apoptotic (%) [9]: 58%
Population Fragmented Nuclei (%) [9]: 34%
Population Healthy Nuclei (%) [9]: 36%
Population Hoechst High Intensity Objects (%) [9]: 20%
Population Membrane Permeable-Phenotype (%) [9]: 16%
Population Mitochondria Different-Phenotype (%) [9]: 10%
Population Mitotic Cells (%) [9]: 41%
Population Normal (%) [9]: 79%
Population Pyknosed Nuclei (%) [9]: 28%
Population Tubulin-Different-Phenotype (%) [9]: 60%
Total Cell Count [9]: 105
Population Apoptotic (%) [10]: 75%
Population Fragmented Nuclei (%) [10]: 46%
Population Healthy Nuclei (%) [10]: 49%
Population Hoechst High Intensity Objects (%) [10]: 8%
Population Membrane Permeable-Phenotype (%) [10]: 26%
Population Mitochondria Different-Phenotype (%) [10]: 12%
Population Mitotic Cells (%) [10]: 25%
Population Normal (%) [10]: 91%
Population Pyknosed Nuclei (%) [10]: 3%
Population Tubulin-Different-Phenotype (%) [10]: 46%
Total Cell Count [10]: 110
Population Apoptotic (%) [11]: 76%
Population Fragmented Nuclei (%) [11]: 59%
Population Healthy Nuclei (%) [11]: 25%
Population Hoechst High Intensity Objects (%) [11]: 39%
Population Membrane Permeable-Phenotype (%) [11]: 76%
Population Mitochondria Different-Phenotype (%) [11]: 4%
Population Mitotic Cells (%) [11]: 23%
Population Normal (%) [11]: 60%
Population Pyknosed Nuclei (%) [11]: 15%
Population Tubulin-Different-Phenotype (%) [11]: 61%
Total Cell Count [11]: 137
Population Apoptotic (%) [12]: 75%
Population Fragmented Nuclei (%) [12]: 78%
Population Healthy Nuclei (%) [12]: 15%
Population Hoechst High Intensity Objects (%) [12]: 37%
Population Membrane Permeable-Phenotype (%) [12]: 33%
Population Mitochondria Different-Phenotype (%) [12]: 9%
Population Mitotic Cells (%) [12]: 25%
Population Normal (%) [12]: 62%
Population Pyknosed Nuclei (%) [12]: 5%
Population Tubulin-Different-Phenotype (%) [12]: 42%
Total Cell Count [12]: 215
